How the values were obtained:
[1] = Cytotoxicity against mouse L929 cells assessed as cell viability up to 150 uM; assay type: cell-based; details: read-out: Activity
L929 [2] = assay: Antiinflammatory activity against mouse L929 cells assessed as inhibition of LPS-induced TNFalpha production after 48 hrs; assay type: functional, cell-based
In short: (§1)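 Mouse L929 fibroblasts were stimulated with lipopolysaccharide and exposed to compounds at 15.62 µM and 125 µM. TNFα was quantified in culture supernatants in pg/mL and expressed as percent decrease versus stimulated cells. Thalidomide served as the reference control.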

L929 [3] = assay: Antiinflammatory activity against mouse L929 cells assessed as inhibition of LPS-induced TNFalpha production at 125 uM after 48 hrs; assay type: functional; details: L929, 48 h; in short: as §1
L929 [4] = assay: Antiinflammatory activity against mouse L929 cells assessed as inhibition of LPS-induced TNFalpha production at 15.625 uM after 48 hrs; assay type: functional; details: L929, 48 h; in short: as §1
Mus musculus = assay: Antinociceptive effect in mouse assessed as inhibition of acetic acid-induced abdominal constriction at 100 uM/kg, po; assay type: functional, Abdomen
Salmonella typhimurium [5] = assay: Genotoxicity in Salmonella typhimurium TA100 at 1.25 ug/plate assessed as number of revertants per plate in presence of S9 liver extract (reference value: 128.9 +/- 7.3 no unit); assay type: toxicity, organism-based, Liver S9 fraction; details: salmonella enterica subsp. enterica serovar typhimurium
Salmonella typhimurium [6] = assay: Genotoxicity in Salmonella typhimurium TA102 assessed as mutagenic index at 2 umol/plate; assay type: toxicity, organism-based; details: salmonella enterica subsp. enterica serovar typhimurium
Salmonella typhimurium [7] = assay: Genotoxicity in Salmonella typhimurium TA102 assessed as mutagenic index at 8 umol/plate; assay type: toxicity, organism-based; details: salmonella enterica subsp. enterica serovar typhimurium
Salmonella typhimurium [8] = assay: Genotoxicity in Salmonella typhimurium TA102 assessed as mutagenic index at 4 umol/plate in presence of S9 liver extract; assay type: toxicity, organism-based, Liver S9 fraction; details: salmonella enterica subsp. enterica serovar typhimurium
Salmonella typhimurium [9] = assay: Genotoxicity in Salmonella typhimurium TA102 assessed as mutagenic index at 32 umol/plate in presence of S9 liver extract; assay type: toxicity, organism-based, Liver S9 fraction; details: salmonella enterica subsp. enterica serovar typhimurium
Salmonella typhimurium [10] = assay: Genotoxicity in Salmonella typhimurium TA100 assessed as mutagenic index at 2 umol/plate in presence of S9 liver extract; assay type: toxicity, organism-based, Liver S9 fraction; details: salmonella enterica subsp. enterica serovar typhimurium
Salmonella typhimurium [11] = assay: Genotoxicity in Salmonella typhimurium TA100 assessed as mutagenic index at 16 umol/plate in presence of S9 liver extract; assay type: toxicity, organism-based, Liver S9 fraction; details: salmonella enterica subsp. enterica serovar typhimurium
Salmonella typhimurium [12] = assay: Genotoxicity in Salmonella typhimurium TA100 assessed as mutagenic index at 4 umol/plate in presence of S9 liver extract; assay type: toxicity, organism-based, Liver S9 fraction; details: salmonella enterica subsp. enterica serovar typhimurium
Salmonella typhimurium [13] = assay: Genotoxicity in Salmonella typhimurium TA100 assessed as mutagenic index at 2 umol/plate; assay type: toxicity, organism-based; details: salmonella enterica subsp. enterica serovar typhimurium
Salmonella typhimurium [14] = assay: Genotoxicity in Salmonella typhimurium TA102 assessed as mutagenic index at 2 umol/plate in presence of S9 liver extract; assay type: toxicity, organism-based, Liver S9 fraction; details: salmonella enterica subsp. enterica serovar typhimurium
Salmonella typhimurium [15] = assay: Genotoxicity in Salmonella typhimurium TA102 assessed as mutagenic index at 8 umol/plate in presence of S9 liver extract; assay type: toxicity, organism-based, Liver S9 fraction; details: salmonella enterica subsp. enterica serovar typhimurium
Mycobacterium leprae = assay: Antimycobacterial activity against Mycobacterium leprae inoculated in mouse model assessed as mean number of bacilli at 200 mg/kg, po 5 days/week for 4 weeks (reference value: 3.56 x 10^6 cells); assay type: functional
Salmonella typhimurium [16] = assay: Genotoxicity in Salmonella typhimurium TA100 assessed as mutagenic index at 32 umol/plate; assay type: toxicity, organism-based; details: salmonella enterica subsp. enterica serovar typhimurium
Salmonella typhimurium [17] = assay: Genotoxicity in Salmonella typhimurium TA102 assessed as mutagenic index at 16 umol/plate in presence of S9 liver extract; assay type: toxicity, organism-based, Liver S9 fraction; details: salmonella enterica subsp. enterica serovar typhimurium
Salmonella typhimurium [18] = assay: Genotoxicity in Salmonella typhimurium TA100 assessed as mutagenic index at 32 umol/plate in presence of S9 liver extract; assay type: toxicity, organism-based, Liver S9 fraction; details: salmonella enterica subsp. enterica serovar typhimurium
Salmonella typhimurium [19] = assay: Genotoxicity in Salmonella typhimurium TA102 assessed as mutagenic index at 32 umol/plate; assay type: toxicity, organism-based; details: salmonella enterica subsp. enterica serovar typhimurium
Salmonella typhimurium [20] = assay: Genotoxicity in Salmonella typhimurium TA100 assessed as mutagenic index at 16 umol/plate; assay type: toxicity, organism-based; details: salmonella enterica subsp. enterica serovar typhimurium
Salmonella typhimurium [21] = assay: Genotoxicity in Salmonella typhimurium TA100 assessed as mutagenic index at 4 umol/plate; assay type: toxicity, organism-based; details: salmonella enterica subsp. enterica serovar typhimurium
Salmonella typhimurium [22] = assay: Genotoxicity in Salmonella typhimurium TA100 assessed as mutagenic index at 8 umol/plate in presence of S9 liver extract; assay type: toxicity, organism-based, Liver S9 fraction; details: salmonella enterica subsp. enterica serovar typhimurium
Salmonella typhimurium [23] = assay: Genotoxicity in Salmonella typhimurium TA102 assessed as mutagenic index at 4 umol/plate; assay type: toxicity, organism-based; details: salmonella enterica subsp. enterica serovar typhimurium
Salmonella typhimurium [24] = assay: Genotoxicity in Salmonella typhimurium TA102 assessed as mutagenic index at 16 umol/plate; assay type: toxicity, organism-based; details: salmonella enterica subsp. enterica serovar typhimurium
Salmonella typhimurium [25] = assay: Genotoxicity in Salmonella typhimurium TA100 assessed as mutagenic index at 8 umol/plate; assay type: toxicity, organism-based; details: salmonella enterica subsp. enterica serovar typhimurium
Salmonella typhimurium [26] = assay: Genotoxicity in Salmonella typhimurium TA102 at 3 ug/plate assessed as number of revertants per plate (reference value: 301 +/- 5.2 no unit); assay type: toxicity, organism-based; details: salmonella enterica subsp. enterica serovar typhimurium

## O=C1c2ccccc2C(=O)N1c1ccc(S(=O)(=O)Nc2ccccn2)cc1
[1]
  viability: > 90%
L929 [2]
  inhibition: Dose-dependent effect
L929 [3]
  inhibition at 125 µM: 66.6%
L929 [4]
  inhibition at 15.625 µM: 26.5%
Mus musculus
  inhibition (INH): 49.8%

## Cc1c(N(C)CS(=O)(=O)O)c(=O)n(-c2ccccc2)n1C [METAMIZOLE]
Mus musculus
  inhibition (INH): 33.5%

## Nc1ccc2cc3ccccc3cc2c1 [2-AMINOANTHRACENE]
Salmonella typhimurium [5]
  Activity: 2540

## Cc1ccnc(NS(=O)(=O)c2ccc(N3C(=O)c4ccccc4C3=O)cc2)n1
Salmonella typhimurium [6]
  Activity: 1.08
Salmonella typhimurium [7]
  Activity: 1.26
Salmonella typhimurium [8]
  Activity: 1.17
[1]
  viability: > 90%
Salmonella typhimurium [9]
  Activity: 1.38
Salmonella typhimurium [10]
  Activity: 1.08
Salmonella typhimurium [11]
  Activity: 1.64
Salmonella typhimurium [12]
  Activity: 1.21
Salmonella typhimurium [13]
  Activity: 1.07
Salmonella typhimurium [14]
  Activity: 1.07
Salmonella typhimurium [15]
  Activity: 1.24
Mycobacterium leprae
  Activity: 2500000
L929 [2]
  inhibition: Dose-dependent effect
Salmonella typhimurium [16]
  Activity: 1.59
L929 [3]
  inhibition at 125 µM: 87.8%
L929 [4]
  inhibition at 15.625 µM: 86.3%
Mus musculus
  inhibition (INH): 34.15%
Salmonella typhimurium [17]
  Activity: 1.31
Salmonella typhimurium [18]
  Activity: 1.59
Salmonella typhimurium [19]
  Activity: 1.4
Salmonella typhimurium [20]
  Activity: 1.61
Salmonella typhimurium [21]
  Activity: 1.19
Salmonella typhimurium [22]
  Activity: 1.33
Salmonella typhimurium [23]
  Activity: 1.22
Salmonella typhimurium [24]
  Activity: 1.36
Salmonella typhimurium [25]
  Activity: 1.33

## COc1cccc2c1C(=O)c1c(O)c3c(c(O)c1C2=O)C[C@@](O)(C(C)=O)C[C@@H]3O[C@H]1C[C@H](N)[C@H](O)[C@H](C)O1 [DAUNORUBICIN]
Salmonella typhimurium [26]
  Activity: 902

## O=C1CCC(N2C(=O)c3ccccc3C2=O)C(=O)N1 (stereo not drawn) [THALIDOMIDE]
Mycobacterium leprae
  Activity: 4600000
L929 [3]
  inhibition at 125 µM: 42.8%
L929 [4]
  inhibition at 15.625 µM: 35.4%
Mus musculus
  inhibition (INH): 42.2%

## Cc1cc(NS(=O)(=O)c2ccc(N3C(=O)c4ccccc4C3=O)cc2)no1
[1]
  viability: > 90%
L929 [2]
  inhibition: Dose-dependent effect
L929 [3]
  inhibition at 125 µM: 34.1%
L929 [4]
  inhibition at 15.625 µM: 16.2%
Mus musculus
  inhibition (INH): 17.9%

## NS(=O)(=O)c1ccc(N2C(=O)c3ccccc3C2=O)cc1
[1]
  viability: > 90%
L929 [2]
  inhibition: Dose-dependent effect
L929 [3]
  inhibition at 125 µM: 70.7%
L929 [4]
  inhibition at 15.625 µM: 53%
Mus musculus
  inhibition (INH): 26.75%

## Nc1ccc(NS(=O)(=O)c2ccc(N3C(=O)c4ccccc4C3=O)cc2)cc1
[1]
  viability: > 90%
L929 [2]
  inhibition: Dose-dependent effect
L929 [3]
  inhibition at 125 µM: 40.6%
L929 [4]
  inhibition at 15.625 µM: 28.8%
Mus musculus
  inhibition (INH): 35.2%

## N=C(N)NS(=O)(=O)c1ccc(N2C(=O)c3ccccc3C2=O)cc1
[1]
  viability: > 90%
L929 [2]
  inhibition: Dose-dependent effect
L929 [3]
  inhibition at 125 µM: 7.24%
L929 [4]
  inhibition at 15.625 µM: 0%
Mus musculus
  inhibition (INH): 29.63%

## Cc1cc(C)nc(NS(=O)(=O)c2ccc(N3C(=O)c4ccccc4C3=O)cc2)n1
[1]
  viability: > 90%
L929 [2]
  inhibition: Dose-dependent effect
L929 [3]
  inhibition at 125 µM: 81.3%
L929 [4]
  inhibition at 15.625 µM: 53.9%
Mus musculus
  inhibition (INH): 27.37%

## O=C1c2ccccc2C(=O)N1c1ccc(S(=O)(=O)Nc2ncccn2)cc1
[1]
  viability: > 90%
L929 [2]
  inhibition: Dose-dependent effect
L929 [3]
  inhibition at 125 µM: 79.3%
L929 [4]
  inhibition at 15.625 µM: 33.7%
Mus musculus
  inhibition (INH): 39.1%

## COc1cnc(NS(=O)(=O)c2ccc(N3C(=O)c4ccccc4C3=O)cc2)nc1
[1]
  viability: > 90%
L929 [2]
  inhibition: Dose-dependent effect
L929 [3]
  inhibition at 125 µM: 80.8%
L929 [4]
  inhibition at 15.625 µM: 73.5%
Mus musculus
  inhibition (INH): 27.57%
